Measured values as given in ChEMBL document CHEMBL5705899 (Biochem J, 2014).
Activity calls are given as the source filed them. The rule behind the calls is not given here.

Tests used:
[1] = biological target: Testis-specific serine/threonine-protein kinase 1 (Homo sapiens) (UniProt Q9BXA7); assay: Inhibition of recombinant human N-terminal GST-tagged TSSK1 (1 to 367 residues) expressed in Escherichia coli assessed as remaining activity at 1 uM using KKKVSRSGLYRSPSMPENLNRPR as substrate incubated for 30 mins in presence of [gamma-33P]ATP by filter binding method relative to control
[2] = biological target: Serine/threonine-protein kinase SIK3 (Homo sapiens) (UniProt Q9Y2K2); assay: Inhibition of recombinant human N-terminal GST and HA-tagged SIK3 (2 to 1369 residues) expressed in baculovirus infected Sf21 cells assessed as remaining activity at 1 uM using ALNRTSSDSALHRRR as substrate incubated for 30 mins in presence of [gamma-33P]ATP by filter binding method relative to control
[3] = biological target: Serine/threonine-protein kinase BRSK1 (Homo sapiens) (UniProt Q8TDC3); assay: Inhibition of recombinant human N-terminal His6-tagged BRSK1 (2 to 778 residues) expressed in baculovirus infected Sf21 cells assessed as remaining activity at 1 uM using KKLNRTLSFAEPG as substrate incubated for 30 mins in presence of [gamma-33P]ATP by filter binding method relative to control
[4] = biological target: Ephrin type-B receptor 4 (Homo sapiens) (UniProt P54760); assay: Inhibition of recombinant human N-terminal His6-tagged EPHB4 (561 to 987 residues) expressed in baculovirus infected Sf21 cells assessed as remaining activity at 1 uM using Poly (Glu,Tyr) as substrate incubated for 30 mins in presence of [gamma-33P]ATP by filter binding method relative to control
[5] = biological target: Dual specificity tyrosine-phosphorylation-regulated kinase 1A (Homo sapiens) (UniProt Q13627); assay: Inhibition of recombinant human N-terminal GST-tagged DYRK1A (1 to 502 residues) expressed in Escherichia coli assessed as remaining activity at 1 uM using KKISGRLSPIMTEQ as substrate incubated for 30 mins in presence of [gamma-33P]ATP by filter binding method relative to control
[6] = biological target: Tyrosine-protein kinase Lck (Homo sapiens) (UniProt P06239); assay: Inhibition of human LCK at 1 uM using polyEY as substrate in presence of 33P-ATP by ProQinase assay
[7] = biological target: Ephrin type-A receptor 7 (Homo sapiens) (UniProt Q15375); assay: Inhibition of human EPHA7 at 1 uM using polyEy as substrate in presence of 33P-ATP by ProQinase assay
[8] = biological target: Fibroblast growth factor receptor 4 (Homo sapiens) (UniProt P22455); assay: Inhibition of human FGFR4 at 1 uM using polyEy as substrate in presence of 33P-ATP by ProQinase assay
[9] = biological target: Vascular endothelial growth factor receptor 3 (Homo sapiens) (UniProt P35916); assay: Inhibition of human VEGFR3 at 1 uM using polyEY as substrate in presence of 33P-ATP by ProQinase assay
[10] = biological target: LIM domain kinase 2 (Homo sapiens) (UniProt P53671); assay: Inhibition of human LIMK2 at 1 uM using CFL1 as substrate in presence of 33P-ATP by ProQinase assay
[11] = biological target: Interleukin-1 receptor-associated kinase 4 (Homo sapiens) (UniProt Q9NWZ3); assay: Inhibition of human IRAK4 at 1 uM using RB-CTF as substrate in presence of 33P-ATP by ProQinase assay
[12] = biological target: Casein kinase I isoform gamma-3 (Homo sapiens) (UniProt Q9Y6M4); assay: Inhibition of human CK1gamma3 at 1 uM using casein as substrate in presence of 33P-ATP by ProQinase assay
[13] = biological target: Serine/threonine-protein kinase MRCK beta (Homo sapiens) (UniProt Q9Y5S2); assay: Inhibition of human CDC42BPB at 1 uM using RB-S6P as substrate in presence of 33P-ATP by ProQinase assay
[14] = biological target: STE20/SPS1-related proline-alanine-rich protein kinase (Homo sapiens) (UniProt Q9UEW8); assay: Inhibition of human STK39 at 1 uM using RBER-CDC25tide as substrate in presence of 33P-ATP by ProQinase assay
[15] = biological target: CDK3/Cyclin E (Homo sapiens) (UniProt P24864+Q00526); assay: Inhibition of human CDK3/CyclinE1 at 1 uM using RBER-CHKtide as substrate in presence of 33P-ATP by ProQinase assay; assay type: protein-complex assay
[16] = biological target: Mitogen-activated protein kinase kinase kinase 5 (Homo sapiens) (UniProt Q99683); assay: Inhibition of human ASK1 at 1 uM using RBER-GSK3 as substrate in presence of 33P-ATP by ProQinase assay
[17] = biological target: Proto-oncogene tyrosine-protein kinase Src (Homo sapiens) (UniProt P12931); assay: Inhibition of human GST/His-tagged SRC at 1 uM using PolyEY as substrate in presence of 33P-ATP by ProQinase assay
[18] = biological target: Mitogen-activated protein kinase kinase kinase kinase 5 (Homo sapiens) (UniProt Q9Y4K4); assay: Inhibition of human MAP4K5 at 1 uM using casein as substrate in presence of 33P-ATP by ProQinase assay
[19] = biological target: STE20-like serine/threonine-protein kinase (Homo sapiens) (UniProt Q9H2G2); assay: Inhibition of human SLK at 1 uM using RB-S6P as substrate in presence of 33P-ATP by ProQinase assay
[20] = tested on: RAF proto-oncogene serine/threonine-protein kinase (Homo sapiens), P04049 [Y340D,Y341D]; assay: Inhibition of human RAF1 Y340D/Y341D double mutant at 1 uM using MEK1-K97M as substrate in presence of 33P-ATP by ProQinase assay
[21] = biological target: Myosin light chain kinase, smooth muscle (Homo sapiens) (UniProt Q15746); assay: Inhibition of human MYLK at 1 uM using RB-S6P as substrate in presence of 33P-ATP by ProQinase assay
[22] = biological target: Activin receptor type-1 (Homo sapiens) (UniProt Q04771); assay: Inhibition of human ACVR1 at 1 uM using RBER-GSK3 as substrate in presence of 33P-ATP by ProQinase assay
[23] = biological target: Choline/ethanolamine kinase (Homo sapiens) (UniProt Q9Y259); assay: Inhibition of recombinant human N-terminal GST-tagged CHKbeta (1 to 395 residues) expressed in Escherichia coli at 1 uM using choline chloride as substrate incubated for 40 mins by ADP-Glo assay
[24] = biological target: Phosphatidylinositol 4,5-bisphosphate 3-kinase catalytic subunit beta isoform (Homo sapiens, UniProt P42338); assay: Inhibition of PI3Kbeta (unknown origin) using PtdIns(4,5)P2 as substrate preincubated for 20 mins followed by substrate addition and measured after 80 mins by Kinase-Glo assay
[25] = biological target: T1, Phosphatidylinositol 4-phosphate 5-kinase type-1 gamma (Homo sapiens, UniProt O60331); assay: Inhibition of PIP5K1C (unknown origin) using D-myo-PIP as substrate incubated for 45 mins by ADP-Glo assay
Summary of the method: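 Substrates were 14 μM PtdIns 4-phosphate and 20 μM ATP, with inhibitor at varying concentrations. Reactions ran 45 min at ambient temperature, then luminescence detection was done as for the PI4K assays.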

[26] = biological target: T1, Phosphatidylinositol 4-phosphate 5-kinase type-1 gamma; assay: Inhibition of human PIP5K1C using PI/PS as substrate by ADP-Glo assay

T1 sequence (O60331 whole entry): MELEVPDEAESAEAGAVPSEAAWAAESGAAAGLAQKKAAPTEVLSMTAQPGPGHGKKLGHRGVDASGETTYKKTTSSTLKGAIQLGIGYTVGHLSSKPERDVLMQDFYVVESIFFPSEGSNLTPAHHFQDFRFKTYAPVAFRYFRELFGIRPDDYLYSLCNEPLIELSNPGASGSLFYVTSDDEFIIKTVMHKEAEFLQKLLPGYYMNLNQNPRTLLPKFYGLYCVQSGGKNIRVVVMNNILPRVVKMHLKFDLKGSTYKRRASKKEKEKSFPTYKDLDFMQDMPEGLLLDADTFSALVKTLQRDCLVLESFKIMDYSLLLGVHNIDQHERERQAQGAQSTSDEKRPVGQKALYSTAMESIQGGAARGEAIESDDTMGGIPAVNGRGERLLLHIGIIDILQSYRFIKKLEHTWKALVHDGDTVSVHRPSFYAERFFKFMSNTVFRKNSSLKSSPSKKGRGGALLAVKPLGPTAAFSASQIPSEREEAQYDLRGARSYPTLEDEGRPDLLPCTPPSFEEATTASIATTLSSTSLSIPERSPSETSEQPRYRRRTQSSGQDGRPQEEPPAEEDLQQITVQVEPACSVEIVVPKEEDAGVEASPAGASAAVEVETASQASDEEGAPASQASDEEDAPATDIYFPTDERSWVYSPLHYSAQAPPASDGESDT
Sequence of Activin receptor type-1 (Homo sapiens) (Q04771 whole entry, the tested form may be a part): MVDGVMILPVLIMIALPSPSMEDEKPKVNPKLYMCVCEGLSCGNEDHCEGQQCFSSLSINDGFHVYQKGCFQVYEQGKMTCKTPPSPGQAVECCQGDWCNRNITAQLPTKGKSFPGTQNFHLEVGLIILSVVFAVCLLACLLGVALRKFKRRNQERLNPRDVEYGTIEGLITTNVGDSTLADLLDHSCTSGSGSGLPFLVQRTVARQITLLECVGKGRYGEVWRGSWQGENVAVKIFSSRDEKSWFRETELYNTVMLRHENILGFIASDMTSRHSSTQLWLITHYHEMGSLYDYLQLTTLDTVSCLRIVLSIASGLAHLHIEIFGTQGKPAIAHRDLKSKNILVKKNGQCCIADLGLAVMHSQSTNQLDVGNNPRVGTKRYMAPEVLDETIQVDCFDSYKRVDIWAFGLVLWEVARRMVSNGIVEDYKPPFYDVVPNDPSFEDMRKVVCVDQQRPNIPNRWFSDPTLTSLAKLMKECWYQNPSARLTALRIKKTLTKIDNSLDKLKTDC
Sequence of Myosin light chain kinase, smooth muscle (Homo sapiens) (Q15746 whole entry): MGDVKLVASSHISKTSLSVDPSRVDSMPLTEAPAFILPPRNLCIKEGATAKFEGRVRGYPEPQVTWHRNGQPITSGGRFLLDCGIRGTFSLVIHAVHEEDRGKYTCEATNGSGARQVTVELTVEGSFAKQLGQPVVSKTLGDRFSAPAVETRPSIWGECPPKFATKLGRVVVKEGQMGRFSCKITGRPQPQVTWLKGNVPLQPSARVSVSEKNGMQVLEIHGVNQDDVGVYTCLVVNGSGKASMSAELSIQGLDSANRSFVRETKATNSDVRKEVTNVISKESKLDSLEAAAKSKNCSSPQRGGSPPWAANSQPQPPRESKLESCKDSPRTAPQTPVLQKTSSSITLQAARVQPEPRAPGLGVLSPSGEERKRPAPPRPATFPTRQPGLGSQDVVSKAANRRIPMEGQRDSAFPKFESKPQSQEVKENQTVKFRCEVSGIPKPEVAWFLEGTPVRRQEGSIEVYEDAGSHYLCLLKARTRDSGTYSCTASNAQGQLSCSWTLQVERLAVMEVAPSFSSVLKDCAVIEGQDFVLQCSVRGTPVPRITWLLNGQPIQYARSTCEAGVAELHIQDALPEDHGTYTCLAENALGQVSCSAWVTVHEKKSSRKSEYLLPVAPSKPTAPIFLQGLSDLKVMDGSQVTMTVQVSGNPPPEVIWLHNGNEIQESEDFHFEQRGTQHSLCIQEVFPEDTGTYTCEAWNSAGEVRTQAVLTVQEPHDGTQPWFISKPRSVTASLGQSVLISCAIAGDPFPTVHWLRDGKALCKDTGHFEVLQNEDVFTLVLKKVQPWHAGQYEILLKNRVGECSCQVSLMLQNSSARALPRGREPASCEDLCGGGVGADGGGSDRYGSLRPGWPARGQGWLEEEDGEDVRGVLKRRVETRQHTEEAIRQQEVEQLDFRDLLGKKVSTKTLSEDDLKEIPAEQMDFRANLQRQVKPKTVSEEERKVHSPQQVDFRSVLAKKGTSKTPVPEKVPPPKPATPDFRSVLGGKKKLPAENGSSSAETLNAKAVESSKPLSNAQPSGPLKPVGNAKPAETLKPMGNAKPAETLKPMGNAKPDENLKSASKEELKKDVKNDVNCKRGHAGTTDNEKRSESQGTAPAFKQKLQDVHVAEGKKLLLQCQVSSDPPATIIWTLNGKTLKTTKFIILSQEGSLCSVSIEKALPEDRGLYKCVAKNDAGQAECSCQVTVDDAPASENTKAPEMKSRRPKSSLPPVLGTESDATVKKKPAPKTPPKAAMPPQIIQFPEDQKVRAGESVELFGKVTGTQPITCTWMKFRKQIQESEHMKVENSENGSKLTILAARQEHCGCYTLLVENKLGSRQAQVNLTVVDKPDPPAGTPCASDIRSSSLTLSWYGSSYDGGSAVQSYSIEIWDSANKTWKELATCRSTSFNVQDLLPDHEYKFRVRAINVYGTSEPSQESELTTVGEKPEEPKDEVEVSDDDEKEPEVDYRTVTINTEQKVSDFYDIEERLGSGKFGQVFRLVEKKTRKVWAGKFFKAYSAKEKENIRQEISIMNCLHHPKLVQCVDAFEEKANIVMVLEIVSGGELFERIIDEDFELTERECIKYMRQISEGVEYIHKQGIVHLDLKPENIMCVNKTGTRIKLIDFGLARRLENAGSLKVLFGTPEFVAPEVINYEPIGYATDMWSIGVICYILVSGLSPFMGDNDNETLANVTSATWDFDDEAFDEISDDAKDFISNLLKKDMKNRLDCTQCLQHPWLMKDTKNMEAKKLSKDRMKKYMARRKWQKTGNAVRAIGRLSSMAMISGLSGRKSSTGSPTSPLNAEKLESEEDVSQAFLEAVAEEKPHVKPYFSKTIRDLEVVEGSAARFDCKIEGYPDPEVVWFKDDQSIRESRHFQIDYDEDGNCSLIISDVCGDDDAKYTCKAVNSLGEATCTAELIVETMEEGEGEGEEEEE
Sequence of Ephrin type-A receptor 7 (Homo sapiens) (Q15375 28-998 limits assumed): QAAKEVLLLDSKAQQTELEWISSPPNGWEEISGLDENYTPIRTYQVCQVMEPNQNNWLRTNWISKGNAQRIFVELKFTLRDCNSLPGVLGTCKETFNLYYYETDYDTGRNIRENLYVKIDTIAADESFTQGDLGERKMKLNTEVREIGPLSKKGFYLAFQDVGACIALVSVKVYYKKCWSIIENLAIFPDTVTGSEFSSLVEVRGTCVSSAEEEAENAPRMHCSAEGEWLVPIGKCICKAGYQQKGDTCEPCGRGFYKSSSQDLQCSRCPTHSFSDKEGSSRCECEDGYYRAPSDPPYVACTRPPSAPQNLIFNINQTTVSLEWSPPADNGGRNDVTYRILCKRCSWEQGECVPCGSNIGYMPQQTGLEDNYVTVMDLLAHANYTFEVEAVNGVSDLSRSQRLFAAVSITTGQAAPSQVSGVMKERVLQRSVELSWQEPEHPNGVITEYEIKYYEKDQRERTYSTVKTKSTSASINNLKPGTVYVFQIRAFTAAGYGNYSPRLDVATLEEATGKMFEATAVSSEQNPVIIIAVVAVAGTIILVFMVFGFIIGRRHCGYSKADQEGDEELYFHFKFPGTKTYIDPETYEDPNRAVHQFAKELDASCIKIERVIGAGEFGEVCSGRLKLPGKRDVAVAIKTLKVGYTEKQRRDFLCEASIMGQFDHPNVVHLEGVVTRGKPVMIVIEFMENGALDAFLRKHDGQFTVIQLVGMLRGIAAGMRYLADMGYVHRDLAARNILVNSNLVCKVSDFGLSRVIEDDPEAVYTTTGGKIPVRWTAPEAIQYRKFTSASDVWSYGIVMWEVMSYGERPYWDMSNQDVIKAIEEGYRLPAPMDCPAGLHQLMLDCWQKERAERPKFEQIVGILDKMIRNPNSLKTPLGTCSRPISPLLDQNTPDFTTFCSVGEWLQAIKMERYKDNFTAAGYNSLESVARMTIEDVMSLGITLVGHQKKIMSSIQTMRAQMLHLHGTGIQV
Sequence of LIM domain kinase 2 (Homo sapiens) (P53671 whole entry, looked up, the tested form may be a part): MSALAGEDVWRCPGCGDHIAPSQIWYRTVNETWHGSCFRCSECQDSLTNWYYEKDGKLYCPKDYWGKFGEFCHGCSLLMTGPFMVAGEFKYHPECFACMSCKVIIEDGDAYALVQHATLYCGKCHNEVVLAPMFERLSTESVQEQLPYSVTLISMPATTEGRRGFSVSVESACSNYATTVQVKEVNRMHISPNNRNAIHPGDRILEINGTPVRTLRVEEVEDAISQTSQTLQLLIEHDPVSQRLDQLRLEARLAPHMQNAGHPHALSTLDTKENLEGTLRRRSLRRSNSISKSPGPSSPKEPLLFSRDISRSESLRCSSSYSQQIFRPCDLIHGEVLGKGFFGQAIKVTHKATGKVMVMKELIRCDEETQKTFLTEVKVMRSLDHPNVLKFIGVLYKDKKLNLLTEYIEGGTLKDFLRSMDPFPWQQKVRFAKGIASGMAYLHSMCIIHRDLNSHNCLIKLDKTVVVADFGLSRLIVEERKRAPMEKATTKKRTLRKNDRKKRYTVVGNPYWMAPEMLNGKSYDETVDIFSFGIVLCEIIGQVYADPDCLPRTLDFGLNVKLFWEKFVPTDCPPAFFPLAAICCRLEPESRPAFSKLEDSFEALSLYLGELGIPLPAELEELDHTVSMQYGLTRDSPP
Sequence of Choline/ethanolamine kinase (Homo sapiens) (Q9Y259 whole entry, the tested form may be a part, canonical isoform): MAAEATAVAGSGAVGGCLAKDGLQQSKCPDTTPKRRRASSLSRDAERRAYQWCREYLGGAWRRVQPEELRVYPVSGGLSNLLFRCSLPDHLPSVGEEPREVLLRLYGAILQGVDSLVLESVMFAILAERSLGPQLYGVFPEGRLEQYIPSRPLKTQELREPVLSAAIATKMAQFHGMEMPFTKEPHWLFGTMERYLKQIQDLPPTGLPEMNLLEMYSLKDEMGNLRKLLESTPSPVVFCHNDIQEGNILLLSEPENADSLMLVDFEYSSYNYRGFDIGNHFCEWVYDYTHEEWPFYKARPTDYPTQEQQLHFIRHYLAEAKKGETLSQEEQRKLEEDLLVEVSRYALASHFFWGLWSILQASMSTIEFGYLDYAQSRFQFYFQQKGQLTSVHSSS

Q: Which Activity [1] does the source give for `CC(C)(O)CNc1ncc(-c2ccnc(Nc3ccnc(Cl)c3)n2)c(CC2CC2)n1` here?
A: 118%

Q: What about the Activity [2] of the same compound?
A: 112%

Q: And the Activity [3]?
A: 109%

Q: What about the Activity [4] of the same compound?
A: 106%

Q: And the Activity [5]?
A: 105%

Q: What about the inhibition [6] of the same compound?
A: inactive

Q: What about the inhibition [7] of the same compound?
A: inactive

Q: And the inhibition [8]?
A: inactive

Q: And the inhibition [9]?
A: inactive

Q: What about the inhibition [10] of the same compound?
A: inactive

Q: And the inhibition [11]?
A: inactive

Q: What about the inhibition [12] of the same compound?
A: inactive

Q: And the inhibition [13]?
A: inactive

Q: And the inhibition [14]?
A: inactive

Q: What about the inhibition [15] of the same compound?
A: inactive

Q: And the inhibition [16]?
A: inactive

Q: What about the inhibition [17] of the same compound?
A: inactive

Q: What about the inhibition [18] of the same compound?
A: inactive

Q: What about the inhibition [19] of the same compound?
A: inactive

Q: What about the inhibition [20] of the same compound?
A: inactive

Q: What about the inhibition [21] of the same compound?
A: inactive

Q: And the inhibition [22]?
A: inactive

Q: What about the inhibition [23] of the same compound?
A: inactive

Q: What about the IC50 [24] of the same compound?
A: 21.4 µM

Q: And the IC50 [25]?
A: 0.382 µM

Q: And the IC50 [26]?
A: 3.37 µM
